Results on 28 molecules are retold here after ChEMBL document CHEMBL3217426, “Synthesis and in vitro biological evaluation of pyrazole group-containing analogues for PDE10A” (Medchemcomm, 2013).

Molecules are shown by their SMILES.

The target in experiment [1] is cAMP and cAMP-inhibited cGMP 3',5'-cyclic phosphodiesterase 10A (Homo sapiens, UniProt Q9Y233). Nature of the experiment: Inhibition of human recombinant PDE10A catalytic domain assessed reduction in [3H]cAMP hydrolysis preincubated with enzyme for 5 mins prior to substrate addition measured after 20 mins by scintillation proximity assay. An outline of the steps: (§1)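 [3H]cAMP (40 nCi/mL, 1/3 Km) was added, then 20 min on ice (~30% turnover). Stopped with yttrium silicate SPA beads, settled 1.5 h at room temperature, CPM counted. IC50 from one-site competitive nonlinear fit, at least two independent runs.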
Chain of cAMP and cAMP-inhibited cGMP 3',5'-cyclic phosphodiesterase 10A (Q9Y233 whole entry, the tested form may be a part): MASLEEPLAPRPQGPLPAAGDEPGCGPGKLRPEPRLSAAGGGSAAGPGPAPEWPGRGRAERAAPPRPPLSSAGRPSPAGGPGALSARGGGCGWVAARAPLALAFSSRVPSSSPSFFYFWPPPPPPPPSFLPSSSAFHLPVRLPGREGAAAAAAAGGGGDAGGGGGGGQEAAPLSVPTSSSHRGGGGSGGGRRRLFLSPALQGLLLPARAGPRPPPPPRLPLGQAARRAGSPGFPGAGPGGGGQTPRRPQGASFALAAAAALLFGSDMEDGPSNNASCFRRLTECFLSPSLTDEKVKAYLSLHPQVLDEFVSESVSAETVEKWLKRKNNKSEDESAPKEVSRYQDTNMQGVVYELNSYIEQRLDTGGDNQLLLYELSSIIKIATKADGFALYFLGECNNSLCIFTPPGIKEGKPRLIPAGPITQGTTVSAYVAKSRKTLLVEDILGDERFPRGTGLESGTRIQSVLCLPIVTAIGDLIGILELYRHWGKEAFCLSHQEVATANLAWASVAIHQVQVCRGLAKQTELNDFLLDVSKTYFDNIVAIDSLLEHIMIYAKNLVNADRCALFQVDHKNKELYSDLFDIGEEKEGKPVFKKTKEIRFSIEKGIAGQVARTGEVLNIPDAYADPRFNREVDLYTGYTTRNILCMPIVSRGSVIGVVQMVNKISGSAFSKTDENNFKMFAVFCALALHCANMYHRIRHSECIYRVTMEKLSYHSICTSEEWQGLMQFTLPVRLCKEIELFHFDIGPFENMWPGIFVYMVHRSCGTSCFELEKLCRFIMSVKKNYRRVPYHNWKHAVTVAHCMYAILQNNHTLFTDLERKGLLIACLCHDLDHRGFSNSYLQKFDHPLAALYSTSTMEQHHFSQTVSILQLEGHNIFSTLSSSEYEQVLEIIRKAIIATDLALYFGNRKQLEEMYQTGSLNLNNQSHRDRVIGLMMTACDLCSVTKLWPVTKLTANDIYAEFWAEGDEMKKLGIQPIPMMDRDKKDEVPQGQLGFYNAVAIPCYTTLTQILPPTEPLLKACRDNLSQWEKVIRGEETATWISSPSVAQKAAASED

Experiment [2] addresses 3',5'-cyclic-AMP phosphodiesterase 4A (Homo sapiens, UniProt P27815). The experiment in a line: Inhibition of human recombinant PDE4A assessed reduction in [3H]cAMP hydrolysis preincubated with enzyme for 5 mins prior to substrate addition measured after 20 mins by scintillation proximity assay. An outline of the steps:
as §1

The target in experiment [3] is cGMP-inhibited 3',5'-cyclic phosphodiesterase 3A (Homo sapiens, UniProt Q14432). Nature of the experiment: Inhibition of human recombinant PDE3A assessed reduction in [3H]cAMP hydrolysis preincubated with enzyme for 5 mins prior to substrate addition measured after 20 mins by scintillation proximity assay. An outline of the steps:
as §1

Experiment [4] concerns the target 3',5'-cyclic-AMP phosphodiesterase 4B (Homo sapiens, UniProt Q07343). Nature of the experiment: Inhibition of human recombinant PDE4B assessed reduction in [3H]cAMP hydrolysis preincubated with enzyme for 5 mins prior to substrate addition measured after 20 mins by scintillation proximity assay. An outline of the steps:
as §1

The target of experiment [5] is cGMP-inhibited 3',5'-cyclic phosphodiesterase 3B (Homo sapiens, UniProt Q13370). The experiment in a line: Inhibition of human recombinant PDE3B assessed reduction in [3H]cAMP hydrolysis preincubated with enzyme for 5 mins prior to substrate addition measured after 20 mins by scintillation proximity assay. An outline of the steps:
as §1

Chain of cGMP-inhibited 3',5'-cyclic phosphodiesterase 3A (Q14432 whole entry): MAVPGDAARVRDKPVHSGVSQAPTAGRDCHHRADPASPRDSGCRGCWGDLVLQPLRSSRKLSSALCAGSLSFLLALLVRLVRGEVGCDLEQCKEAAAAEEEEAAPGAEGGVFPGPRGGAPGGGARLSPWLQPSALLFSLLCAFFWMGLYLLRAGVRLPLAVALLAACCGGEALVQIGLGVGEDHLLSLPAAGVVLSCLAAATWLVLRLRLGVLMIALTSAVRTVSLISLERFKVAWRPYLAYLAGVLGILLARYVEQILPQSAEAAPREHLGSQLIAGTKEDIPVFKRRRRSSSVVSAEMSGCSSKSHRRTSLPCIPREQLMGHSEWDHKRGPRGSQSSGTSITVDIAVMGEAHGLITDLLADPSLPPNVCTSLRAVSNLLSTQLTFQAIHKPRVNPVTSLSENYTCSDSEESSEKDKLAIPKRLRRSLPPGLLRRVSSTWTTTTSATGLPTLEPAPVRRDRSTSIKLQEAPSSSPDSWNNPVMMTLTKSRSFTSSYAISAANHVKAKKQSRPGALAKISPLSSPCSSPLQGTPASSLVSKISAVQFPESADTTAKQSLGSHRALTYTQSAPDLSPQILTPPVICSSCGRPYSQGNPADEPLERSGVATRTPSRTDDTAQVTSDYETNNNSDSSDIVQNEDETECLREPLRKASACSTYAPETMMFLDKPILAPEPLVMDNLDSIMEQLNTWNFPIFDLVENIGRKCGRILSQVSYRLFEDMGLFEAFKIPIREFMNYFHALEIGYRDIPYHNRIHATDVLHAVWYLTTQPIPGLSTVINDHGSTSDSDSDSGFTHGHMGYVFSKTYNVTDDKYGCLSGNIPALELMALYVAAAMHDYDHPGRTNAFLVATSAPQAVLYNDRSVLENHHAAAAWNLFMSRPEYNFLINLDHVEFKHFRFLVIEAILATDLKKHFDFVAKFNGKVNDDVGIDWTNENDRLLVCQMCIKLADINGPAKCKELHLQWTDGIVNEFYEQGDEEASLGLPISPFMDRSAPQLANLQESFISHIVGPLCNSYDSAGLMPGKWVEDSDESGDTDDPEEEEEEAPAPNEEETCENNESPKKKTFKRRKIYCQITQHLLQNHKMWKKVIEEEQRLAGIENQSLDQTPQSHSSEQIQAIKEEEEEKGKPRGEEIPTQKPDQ
Chain of 3',5'-cyclic-AMP phosphodiesterase 4B (Q07343 whole entry): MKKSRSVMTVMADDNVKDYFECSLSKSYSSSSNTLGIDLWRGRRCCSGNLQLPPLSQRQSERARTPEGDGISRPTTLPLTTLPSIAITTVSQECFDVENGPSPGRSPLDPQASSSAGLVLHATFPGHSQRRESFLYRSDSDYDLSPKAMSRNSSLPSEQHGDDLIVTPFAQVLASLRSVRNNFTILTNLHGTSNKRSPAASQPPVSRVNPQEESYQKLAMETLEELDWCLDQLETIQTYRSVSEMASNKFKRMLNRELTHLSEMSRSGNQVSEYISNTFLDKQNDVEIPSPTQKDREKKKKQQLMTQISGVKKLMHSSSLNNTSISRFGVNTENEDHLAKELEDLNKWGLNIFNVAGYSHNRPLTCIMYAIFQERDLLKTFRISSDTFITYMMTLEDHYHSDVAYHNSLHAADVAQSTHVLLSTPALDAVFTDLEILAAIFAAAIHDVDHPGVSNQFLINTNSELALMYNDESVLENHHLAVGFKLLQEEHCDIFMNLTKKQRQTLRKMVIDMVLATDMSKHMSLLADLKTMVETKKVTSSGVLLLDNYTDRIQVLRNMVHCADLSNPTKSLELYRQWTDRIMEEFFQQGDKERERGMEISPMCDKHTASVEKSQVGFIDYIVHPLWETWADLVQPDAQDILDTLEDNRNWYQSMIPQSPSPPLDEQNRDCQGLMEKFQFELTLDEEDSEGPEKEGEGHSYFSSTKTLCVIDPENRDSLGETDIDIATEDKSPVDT
Chain of 3',5'-cyclic-AMP phosphodiesterase 4A (P27815 whole entry): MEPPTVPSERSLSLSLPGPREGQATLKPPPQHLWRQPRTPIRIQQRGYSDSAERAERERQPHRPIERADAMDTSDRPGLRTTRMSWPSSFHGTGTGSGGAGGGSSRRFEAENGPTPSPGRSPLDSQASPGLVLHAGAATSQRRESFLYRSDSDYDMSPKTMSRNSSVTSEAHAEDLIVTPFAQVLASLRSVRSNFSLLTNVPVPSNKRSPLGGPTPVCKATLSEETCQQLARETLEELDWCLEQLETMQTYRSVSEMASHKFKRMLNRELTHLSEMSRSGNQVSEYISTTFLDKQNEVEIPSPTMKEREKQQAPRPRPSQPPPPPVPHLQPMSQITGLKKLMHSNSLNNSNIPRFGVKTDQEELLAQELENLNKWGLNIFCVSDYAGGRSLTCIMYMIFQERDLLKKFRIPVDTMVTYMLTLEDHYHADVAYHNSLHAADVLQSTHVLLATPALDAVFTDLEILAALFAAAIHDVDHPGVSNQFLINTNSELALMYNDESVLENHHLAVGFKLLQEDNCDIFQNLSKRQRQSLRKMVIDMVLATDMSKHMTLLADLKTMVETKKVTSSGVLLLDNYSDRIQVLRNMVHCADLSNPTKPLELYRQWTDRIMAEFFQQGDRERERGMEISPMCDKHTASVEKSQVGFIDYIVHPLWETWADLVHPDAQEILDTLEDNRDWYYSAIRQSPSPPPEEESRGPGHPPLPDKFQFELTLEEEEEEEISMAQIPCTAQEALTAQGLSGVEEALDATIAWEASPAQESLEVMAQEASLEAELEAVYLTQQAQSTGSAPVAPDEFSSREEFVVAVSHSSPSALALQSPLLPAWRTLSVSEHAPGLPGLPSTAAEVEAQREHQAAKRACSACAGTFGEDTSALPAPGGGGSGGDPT
Chain of cGMP-inhibited 3',5'-cyclic phosphodiesterase 3B (Q13370 whole entry): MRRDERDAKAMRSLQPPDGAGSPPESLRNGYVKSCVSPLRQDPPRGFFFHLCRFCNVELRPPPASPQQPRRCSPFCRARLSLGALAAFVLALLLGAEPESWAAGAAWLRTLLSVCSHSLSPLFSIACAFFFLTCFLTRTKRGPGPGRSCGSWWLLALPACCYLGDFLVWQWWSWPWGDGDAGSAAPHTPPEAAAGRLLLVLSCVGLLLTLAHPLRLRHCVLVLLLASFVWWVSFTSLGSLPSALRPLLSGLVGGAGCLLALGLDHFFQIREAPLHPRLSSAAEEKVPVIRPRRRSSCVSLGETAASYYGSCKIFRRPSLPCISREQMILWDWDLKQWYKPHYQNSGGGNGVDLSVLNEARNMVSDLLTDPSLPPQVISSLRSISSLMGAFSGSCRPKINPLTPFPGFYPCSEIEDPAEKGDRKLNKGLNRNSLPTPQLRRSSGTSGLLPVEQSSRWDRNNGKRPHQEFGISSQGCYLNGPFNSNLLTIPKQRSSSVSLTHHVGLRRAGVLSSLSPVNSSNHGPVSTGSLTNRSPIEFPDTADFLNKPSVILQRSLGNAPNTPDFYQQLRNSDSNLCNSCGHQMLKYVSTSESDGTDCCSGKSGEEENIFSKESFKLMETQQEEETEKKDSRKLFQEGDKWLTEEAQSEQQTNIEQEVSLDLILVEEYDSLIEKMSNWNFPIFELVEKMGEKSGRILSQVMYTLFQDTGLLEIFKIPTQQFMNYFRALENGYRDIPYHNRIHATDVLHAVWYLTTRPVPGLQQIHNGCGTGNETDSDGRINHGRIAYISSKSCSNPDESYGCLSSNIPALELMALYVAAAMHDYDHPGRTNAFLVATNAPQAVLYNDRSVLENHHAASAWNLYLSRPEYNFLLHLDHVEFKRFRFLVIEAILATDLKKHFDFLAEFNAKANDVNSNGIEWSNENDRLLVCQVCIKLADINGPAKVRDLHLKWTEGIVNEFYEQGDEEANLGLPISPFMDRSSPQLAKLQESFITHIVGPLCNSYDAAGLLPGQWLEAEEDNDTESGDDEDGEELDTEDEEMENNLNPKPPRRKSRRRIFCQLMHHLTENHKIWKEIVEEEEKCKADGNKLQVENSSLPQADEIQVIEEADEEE

As to `COc1ccc2nc(CSc3ccc(-c4c(-c5ccncc5)cnn4C)cc3)ccc2c1`, the concentration for half-maximal inhibition (IC50) in experiment [1] came out at 0.61 µM.
Same read-out and setting: the same measure for `COc1ccc2ccc(CSc3ccc(-c4c(-c5ccncc5)cnn4C)cc3)nc2c1`: 0.635 µM; for `COc1cccc2ccc(CSc3ccc(-c4c(-c5ccncc5)cnn4C)cc3)nc12`: 3.05 µM.
On the same count and under the same terms, the same measure for `COc1cc(CNc2ccc(-c3c(-c4ccncc4)cnn3C)cc2)nc2ccccc12`: 0.645 µM.
For `COc1ccc2nc(CNc3ccc(-c4c(-c5ccncc5)cnn4C)cc3)ccc2c1`, the IC50 in experiment [1] was 4.25 µM.
Turning to `COc1ccc2ccc(CNc3ccc(-c4c(-c5ccncc5)cnn4C)cc3)nc2c1`, the IC50 in experiment [1] is 5.15 µM.
As to `COc1cccc2ccc(CNc3ccc(-c4c(-c5ccncc5)cnn4C)cc3)nc12`, the IC50 in experiment [1] stood at 4.6 µM.
For the molecule `COc1cc2ccccc2nc1COc1ccc(-c2nn(C)cc2-c2ccncc2)cc1`, the 50% inhibitory concentration (IC50) in experiment [2] was 3.85 µM; in experiment [3] it was 123 µM; in experiment [4], 3.43 µM; in experiment [5], 82.7 µM; in experiment [1], 0.0004 µM.
With `COc1cc(COc2ccc(-c3nn(C)cc3-c3ccncc3)cc2)nc2ccccc12`, the IC50 in experiment [2] amounted to 2.56 µM; in experiment [3], 27.5 µM; in experiment [4], 1.79 µM; in experiment [5] it was 3.85 µM; in experiment [1], 0.00028 µM.
In the case of `COc1cccc2nc(COc3ccc(-c4nn(C)cc4-c4ccncc4)cc3)ccc12`, in experiment [1], the IC50 came out at 0.06 µM.
As to `COc1ccc2nc(COc3ccc(-c4nn(C)cc4-c4ccncc4)cc3)ccc2c1`, the concentration for half-maximal inhibition (IC50) in experiment [2] came to 3.37 µM; in experiment [3], 78 µM; in experiment [4] it was 2.56 µM; in experiment [5] it was 9.75 µM; in experiment [1] it was 0.00182 µM.
As for `COc1ccc2ccc(COc3ccc(-c4nn(C)cc4-c4ccncc4)cc3)nc2c1`, in experiment [1], the half-inhibitory concentration (IC50) is 0.046 µM.
For the molecule `COc1cccc2ccc(COc3ccc(-c4nn(C)cc4-c4ccncc4)cc3)nc12`, the concentration for half-maximal inhibition (IC50) in experiment [1] is 0.0415 µM.
On the same count and under the same terms, the figure for `COc1cc(CSc2ccc(-c3nn(C)cc3-c3ccncc3)cc2)nc2ccccc12` is 0.168 µM; for `COc1ccc2nc(CSc3ccc(-c4nn(C)cc4-c4ccncc4)cc3)ccc2c1` it is 0.415 µM; for `COc1ccc2ccc(CSc3ccc(-c4nn(C)cc4-c4ccncc4)cc3)nc2c1` it is 0.4 µM.
With `COc1cccc2ccc(CSc3ccc(-c4nn(C)cc4-c4ccncc4)cc3)nc12`, in experiment [1], the IC50 turned out to be 0.635 µM.
Consider `COc1cc(CNc2ccc(-c3nn(C)cc3-c3ccncc3)cc2)nc2ccccc12`, for which the IC50 in experiment [1] stood at 13.9 µM.
On to `COc1ccc2nc(CNc3ccc(-c4nn(C)cc4-c4ccncc4)cc3)ccc2c1`, for which the IC50 in experiment [1] was 7.5 µM.
As for `COc1ccc2ccc(CNc3ccc(-c4nn(C)cc4-c4ccncc4)cc3)nc2c1`, the IC50 in experiment [1] was found to be 7.4 µM.
Regarding `COc1cccc2ccc(CNc3ccc(-c4nn(C)cc4-c4ccncc4)cc3)nc12`, the IC50 in experiment [1] is 10.9 µM.
For the molecule `COc1cc2ccccc2nc1COc1ccc(-c2c(-c3ccncc3)cnn2C)cc1`, the IC50 in experiment [2] is 199 µM; in experiment [3] it was 18.7 µM; in experiment [4], 31.5 µM; in experiment [5] it was 16.9 µM; in experiment [1], 0.00024 µM.
Turning to `COc1cc(COc2ccc(-c3c(-c4ccncc4)cnn3C)cc2)nc2ccccc12`, the IC50 turned out to be 4.18 µM in experiment [2]; 29 µM in experiment [3]; 5.06 µM in experiment [4]; 4.8 µM in experiment [5]; 0.00036 µM in experiment [1].
For `COc1cccc2nc(COc3ccc(-c4c(-c5ccncc5)cnn4C)cc3)ccc12`, the IC50 in experiment [1] was 0.0814 µM.
Take `COc1ccc2nc(COc3ccc(-c4c(-c5ccncc5)cnn4C)cc3)ccc2c1`: the IC50 in experiment [2] was determined as 5.6 µM; in experiment [3], 1.5 µM; in experiment [4], 7.1 µM; in experiment [5], 3 µM; in experiment [1], 0.00178 µM.
In the case of `COc1ccc2ccc(COc3ccc(-c4c(-c5ccncc5)cnn4C)cc3)nc2c1`, the IC50 in experiment [1] came to 0.095 µM.
Consider `COc1cccc2ccc(COc3ccc(-c4c(-c5ccncc5)cnn4C)cc3)nc12`, for which the IC50 in experiment [1] is 0.199 µM.
With `COc1cc(CSc2ccc(-c3c(-c4ccncc4)cnn3C)cc2)nc2ccccc12`, in experiment [1], the IC50 was found to be 1.85 µM.
